Measurements published in article PMC4846470 (Psychopharmacology, 2016).
Entries after “also recorded” stand apart in the source; their conditions may differ.

Assays:
[1] = target: human recombinant CB1 receptors (Homo sapiens, UniProt P21554); experiment: Radioligand binding to human recombinant CB1 receptors in CHO cell membranes
[2] = target: human CB1 cannabinoid receptors (Homo sapiens, UniProt P21554); experiment: Gi agonist effect: cAMP functional assay in CHO cells expressing CB1; assay type: cell-based; conditions: for Emax: CHO, read-out: Maximum Effect (%)
human CB1 cannabinoid receptors, sequence (P21554 whole entry): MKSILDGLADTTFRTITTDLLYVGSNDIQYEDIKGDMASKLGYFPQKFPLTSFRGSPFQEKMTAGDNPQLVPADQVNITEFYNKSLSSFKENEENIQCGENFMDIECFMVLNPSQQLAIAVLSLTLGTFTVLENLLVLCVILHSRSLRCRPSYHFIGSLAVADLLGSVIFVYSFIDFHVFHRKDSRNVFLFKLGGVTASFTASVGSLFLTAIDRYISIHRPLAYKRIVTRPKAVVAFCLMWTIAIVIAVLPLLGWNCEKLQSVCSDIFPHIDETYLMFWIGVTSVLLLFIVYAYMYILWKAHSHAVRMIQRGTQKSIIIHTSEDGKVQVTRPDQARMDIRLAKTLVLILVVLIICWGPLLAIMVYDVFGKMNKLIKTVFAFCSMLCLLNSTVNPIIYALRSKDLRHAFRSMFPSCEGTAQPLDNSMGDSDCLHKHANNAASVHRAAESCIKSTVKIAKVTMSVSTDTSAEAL

[3] = test system: Male ND4 Swiss–Webster mice; experiment: Locomotor activity; assay type: in vivo; conditions: for Time of peak (maximal) locomotor depression after injection: active doses
Male Sprague-Dawley rats = experiment: Drug discrimination in rats trained to discriminate Δ^9-THC; assay type: in vivo; conditions: for Effect on rate of responding: cannabinoids at doses which substituted; for Substitution for the discriminative stimulus effects of Δ^9-THC: full substitution defined as ≥80% drug-appropriate responding
In short: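 Vehicle: ethanol/Cremophor EL/0.9% saline 1:1:18. In tests both levers paid and data ran to first reinforcer or 20 min. Six rats per compound got all doses. Pretreatment was at locomotor peak-depression time. Rate was responses/time to first reinforcer.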

human recombinant CB1 receptors, sequence (P21554 whole entry): as above

| SMILES | Ki [1] [nM] | EC50 [2] [nM] | Emax [2] [%] | Effect on rate of responding (Male Sprague-Dawley rats; THC-trained rats) | Time of peak (maximal) locomotor depression after injection ([3]; mice, i.p.) [min] | other results |
| --- | --- | --- | --- | --- | --- | --- |
| CCCCCn1cc(C(=O)c2ccc(CC)c3ccccc23)c2ccccc21 [JWH-210, (4-ethyl-1-naphthalenyl)(1-pentyl-1H-indol-3-yl)-methanone] | 1.01 | 111 | 98.2 | modest depression of rate of responding |  | Mice with tremors upon handling ([3]; 8 h following 10 mg/kg i.p.): 6 of 8 |
| CCCCCn1cc(C(=O)NC(C(N)=O)C(C)(C)C)c2ccccc21 (stereo not drawn) [ADBICA, N-(1-amino-3,3-dimethyl-1-oxobutan-2-yl)-1-pentyl-1H-indole-3-carboxamide] | 1.3 | 0.38 | 97.4 |  | ≤ 20 |  |
| CCCCCn1cc(C(=O)c2ccc(C)c3ccccc23)c2ccccc21 [JWH-122, (4-methyl-1-naphthalenyl)(1-pentyl-1H-indol-3-yl)-methanone] | 3.35 | 2.8 | 102 |  |  |  |
| CCCCCn1cc(C(=O)c2ccc(OC)cc2)c2ccccc21 [RCS-4, (4-methoxyphenyl)(1-pentyl-1H-indol-3-yl)methanone] | 22.5 | 20 | 101 | modest depression of rate of responding |  | Substitution for the discriminative stimulus effects of Δ^9-THC (Male Sprague-Dawley rats; THC-trained rats): full substitution |
| CNC(C)Cc1ccc2c(c1)OCO2 (stereo not drawn) [MDMA, 3,4-Methylenedioxy-methamphetamine] |  |  |  | dose-dependently depressed rate of responding |  | Maximum THC-appropriate responding (Male Sprague-Dawley rats; THC-trained rats, following 1.5 mg/kg, negative control): 11%; Substitution for the discriminative stimulus effects of Δ^9-THC (Male Sprague-Dawley rats; THC-trained rats): did not substitute; also recorded: failed to substitute; Rats that failed to complete the first fixed ratio (Male Sprague-Dawley rats; following 3 mg/kg, n=9): 6 of 9 |
| O=C(c1cccc2ccccc12)c1nn(CCCCCF)c2ccccc12 [THJ-2201, (1-(5-fluoropentyl)-1H-indazol-3-yl)(naphthalen-1-yl)methanone] |  | 0.64 | 96.6 |  |  |  |
| CCCCCc1cc(O)c2c(c1)OC(C)(C)[C@@H]1CCC(C)=C[C@@H]21 [Δ^9-THC, Δ^9-Tetrahydrocannabinol, reference compound] |  |  |  |  | 30 to 60 | ED50 Locomotor Activity (locomotor depressant effects) ([3]; mice, i.p., dose producing 1/2 maximal depression, mean with 95% confidence interval): 12.99 (2.51 to 67.21) mg/kg; ED50 Drug Discrimination (discriminative stimulus effects) (Male Sprague-Dawley rats; THC-trained rats, i.p., mean with 95% confidence interval): 1.15 (0.21 to 6.27) mg/kg |
| CCCCCn1nc(C(=O)NC(C(N)=O)C(C)(C)C)c2ccccc21 (stereo not drawn) [ADB-PINACA, N-[1-(aminocarbonyl)-2,2-dimethylpropyl]-1-pentyl-1H-indazole-3-carboxamide] | 0.59 | 0.024 | 99.6 |  | 20 |  |
